{"data": "Measurements of several laboratories", "target": "Serine/threonine-protein kinase PAK 1 (PAK1, Homo sapiens, UniProt Q13153)", "note": "Protocols differ between the studies behind these lines."}
{"SMILES": "C[C@H](c1ccnc(Nc2nc3ccc(-c4cc(N(C)C)ncn4)cc3[nH]2)c1)N1CCN(C(=O)CC(F)(F)F)CC1", "observed": "cell-free assay", "method": "competition with immobilised ligand", "concentration": "0.1 µM", "remaining binding [%]": 77}
{"SMILES": "O=C(Nc1c[nH]nc1C(=O)NC1CCNCC1)c1cc(F)cc(F)c1", "observed": "binding", "method": "competition with immobilised ligand", "concentration": "1 µM", "remaining binding [%]": 100}
{"SMILES": "CO[C@@H](C)c1c(Nc2ccc([C@@H](N(C)C(=O)C3CCS(=O)(=O)CC3)C(F)(F)F)cc2)cnc2cc(Cl)nn12", "observed": "cell-free assay", "method": "competition with immobilised ligand", "concentration": "1 µM", "remaining binding [%]": 83}
{"SMILES": "C[C@@H]1CN(c2ccc3ncc(-c4ccc5[nH]nc(C6CC6)c5c4)n3n2)C[C@H](C)O1", "observed": "binding", "method": "competition with immobilised ligand", "concentration": "50 nM", "remaining binding [%]": 100}
{"SMILES": "CC(C)(C)c1ccc(-c2nc(CBr)nn2-c2cccc(O)c2)cc1", "observed": "cell-free assay", "method": "competition with immobilised ligand", "concentration": "10 µM", "remaining binding [%]": 98}
{"SMILES": "c1cnn2ncc(-c3ccnc(N4CCC45COC5)n3)c2c1", "observed": "binding", "concentration": "1 µM", "remaining binding [%]": 90}
{"SMILES": "COc1cnc(Nc2cccc(S(N)(=O)=O)c2)nc1N1CCN(c2ccccc2)CC1", "observed": "binding", "method": "competition with immobilised ligand", "concentration": "1 µM", "remaining binding [%]": 99}
{"SMILES": "CS(=O)(=O)c1cc(C2(NC(=O)c3cncc4c3cnn4-c3ccc(F)cc3)CC2)ccn1", "observed": "cell-free assay", "method": "competition with immobilised ligand", "concentration": "1 µM", "remaining binding [%]": 100}
{"SMILES": "O=C(c1ccc(Nc2ncc(Cl)c(-c3ccc(Cl)s3)n2)cc1)N1CCC(N2CCCC2)CC1", "observed": "binding", "method": "competition with immobilised ligand", "concentration": "1 µM", "remaining binding [%]": 68}
{"SMILES": "CN(C)C(=O)Cn1cc(-c2nc([C@@](C)(c3ccc(-c4cnc(N)nc4)cc3)C3CC3)no2)cn1", "observed": "cell-free assay", "method": "competition with immobilised ligand", "concentration": "1 µM", "remaining binding [%]": 100}
{"SMILES": "COc1ncc2cc3ccccc3nc2c1C#N", "observed": "cell-free assay", "method": "competition with immobilised ligand", "concentration": "5 µM", "remaining binding [%]": 97}
{"SMILES": "F[C@@H]1CCN(c2nccc(-c3cnn4ncccc34)n2)C1", "observed": "binding", "concentration": "1 µM", "remaining binding [%]": 100}
{"SMILES": "O=C(c1ccc(Nc2ncc(Cl)c(-c3cc4ccccc4s3)n2)cc1)N1CCC(N2CCCC2)CC1", "observed": "binding", "method": "competition with immobilised ligand", "concentration": "1 µM", "remaining binding [%]": 85}
{"SMILES": "Cc1nc(C2CCN(C(=O)c3ccc(OC(F)(F)F)cc3N)CC2)c2ncc(N3CCN(C)CC3)cc2n1", "observed": "cell-free assay", "method": "competition with immobilised ligand", "concentration": "1 µM", "remaining binding [%]": 100}
{"SMILES": "CN(C)c1nccc(-c2cnn3ncccc23)n1", "observed": "binding", "concentration": "1 µM", "remaining binding [%]": 100}
{"SMILES": "c1cncc(-c2cccc(Nc3nccc(NC4CCCCC4)n3)c2)c1", "observed": "binding", "method": "competition with immobilised ligand", "concentration": "10 µM", "remaining binding [%]": 85}
{"SMILES": "C[C@@H]1CCN(c2nccc(-c3cnn4ncccc34)n2)C1", "observed": "binding", "concentration": "1 µM", "remaining binding [%]": 100}
{"SMILES": "O=C(Nc1cccnn1)N1CCC(=Cc2cccc(Oc3ccc(C(F)(F)F)cn3)c2)CC1", "observed": "cell-free assay", "method": "competition with immobilised ligand", "concentration": "1 µM", "remaining binding [%]": 72}
{"SMILES": "O=C(NCCCN1CCOCC1)c1ccc(Nc2ncc(Cl)c(-c3ccc(Cl)s3)n2)cc1", "observed": "binding", "method": "competition with immobilised ligand", "concentration": "1 µM", "remaining binding [%]": 98}
{"SMILES": "N[C@H]1CCN(c2nccc(-c3cnn4ncccc34)n2)C1", "observed": "binding", "concentration": "1 µM", "remaining binding [%]": 100}
{"SMILES": "Cc1cc(C)c(-n2ccn3nc(-c4cccnc4)cc23)cc1NC(=O)c1cc(C#N)cc(S(F)(F)(F)(F)F)c1", "observed": "cell-free assay", "method": "competition with immobilised ligand", "concentration": "0.1 µM", "remaining binding [%]": 82.2}
{"SMILES": "CN(CCCC(F)(F)F)c1nccc(-c2cnn3ncccc23)n1", "observed": "binding", "concentration": "1 µM", "remaining binding [%]": 98}
{"SMILES": "Nc1ncc2c(n1)-c1c([nH]c3ccc(C#CC4CC4)cc13)CCCC2", "observed": "binding", "method": "competition with immobilised ligand", "concentration": "1 µM", "remaining binding [%]": 83}
